Compounds with a hit are over-represented: about 1.8% of the library has one in this group of screens.
C8 TRAIL sens – sensitizes caspase-8 expressing cells to TRAIL; NB7+C8 cells + TRAIL, ATPlite viability luminescence; inhibition (viability loss, TRAIL sensitization), % at 10 µM; 1% of 360,000 active;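 active means compounds causing at least 50% loss of cell viability in the single-dose screen, relative to plate controls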
STAT1 inh – reduces IFN-gamma driven STAT1 reporter signal | 0.35% of 200,000 active | AID 920 | NIH 3T3 STAT1-luciferase reporter, luminescence | inhibition, % at 5.5 µM;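 active means inhibition above a set limit, the mean inhibition across all tested compounds plus 3 SD, cut at about 34% in these data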
STAT3 inh-1 – reduces IL-6 driven STAT3 reporter signal | U3A cells, IL-6 STAT3-luciferase reporter, luminescence; host cell line lacks STAT1 | inhibition, % at 5.5 µM | 0.89% of 190,000 active | AID 862;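 active means inhibition above the mean inhibition across all screened compounds plus 3 SD, cut at about 44% in these data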
PPC-1+TRAIL kill – PPC-1 cancer cell killing with TRAIL present; 0.41% of 220,000 active; cell killing (% activity), % at 4 µM or 5 µM; PPC-1 cells + TRAIL, ATPLite viability luminescence;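 active means cell killing above 50% in the first pass at 4 µM, then a duplicate retest at 5 µM averaging 50% or more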
STAT3 act – activators of IL-6 induced STAT3 signaling. U3A cells, IL-6 STAT3-luciferase reporter, luminescence; 100% = signal with IL-6 EC80 alone. activation (% of control), % at 5.6 µM. 0.91% of 190,000 active;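 active means activation above the screen-wide mean of compound activation plus 3 SD, cut at about 130% in these data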
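System – human U3A cells carrying STAT3-luciferase construct · Probe or stimulus – Interleukin-6, 33 ng/mL · Schedule – compound 1 h, then IL-6 6 h at 37 °C · Signal – luminescence from STAT3-driven luciferase reporter · Evaluation – percent of IL-6-only median luminescence · Benchmarks – IL-6-only high control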
STAT3 inh-2 – confirmation of STAT3 signaling inhibitors; U3A cells, IL-6 STAT3 luciferase reporter, luminescence; cell line lacks STAT1; shares compounds with STAT3 inh-1; 45% of 1,200 active; inhibition, % at 5.7 µM;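 active means inhibition above the hit cutoff computed for the primary STAT3 screen, cut at about 44% in these data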
NFkB inh 2 – inhibits NF-kappaB, counter-screen to STAT3 inhibitors; inhibition, % at 5.7 µM; 36% of 1,200 active; HEK293T NF-kB luciferase reporter, TNF-alpha induced; shares compounds with STAT3 inh-1;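 active means inhibition above the mean of solvent-only control wells plus 3 SD, cutoff set per campaign, cut at about 13% in these data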
STAT1 inh STAT3c – inhibits STAT1, counter-screen to STAT3 inhibitors. shares compounds with STAT3 inh-1. NIH 3T3 STAT1-luciferase reporter, IFN-gamma induced, luminescence. inhibition, % at 5.7 µM. 27% of 1,200 active. AID 1317;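 active means inhibition above the mean plus 3 SD of solvent-only control wells, limit set per screening run, cut at about 16% in these data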
Hits are given with their value; i = inactive; nt = no result given.

SMILES | C8 TRAIL sens | STAT1 inh | STAT3 inh-1 | PPC-1+TRAIL kill | STAT3 act | STAT3 inh-2 | NFkB inh 2 | STAT1 inh STAT3c
COCC1CCN(C(=O)c2cc(COc3ccc4ncccc4c3)on2)CC1 | i | i | 55.3 | i | i | 52.8 | 21.7 | 23.0
COC(=O)c1c(NC(=O)CN2CCN(c3ccccc3OC)CC2)c2c(C)cccc2n1C | nt | i | i | i | i | nt | nt | nt
Cc1cc2occ(CC(=O)N(C)CC(=O)Nc3ccccc3Br)c2cc1C | i | nt | nt | nt | nt | nt | nt | nt
CC1=NN(c2ccc(C)cc2)C(=O)/C1=C\c1ccc(Br)s1 | i | i | i | i | i | nt | nt | nt
Cc1ccc(NC(=O)c2ccc(COc3ccccc3[N+](=O)[O-])o2)nc1 | i | nt | nt | nt | nt | nt | nt | nt
COc1ccccc1C(=O)N/N=C/c1ccc2c(c1)OCO2 | i | nt | nt | nt | nt | nt | nt | nt
O=C(O)c1ccc2nc(-c3ccccc3)sc2c1 | i | 36.3 | 79.2 | i | i | 46.3 | 18.4 | i
COc1ccc(C(=O)n2c(N)nc3ccccc32)cc1OC | i | nt | nt | nt | nt | nt | nt | nt
O=C(Nc1ccccc1)c1ccc(S(=O)(=O)N2CCOCC2)cc1 | i | i | i | i | i | nt | nt | nt
COc1ccccc1CCC(=O)Nc1ccc2c(c1)c(=O)n(C)n2Cc1cccc(C(F)(F)F)c1 | i | nt | nt | nt | nt | nt | nt | nt
CC(=O)c1c(C)[nH]c(C(=O)OCC(=O)Nc2ccc(Cl)cc2[N+](=O)[O-])c1C | i | i | 57 | i | i | 73 | 28 | 28
O=NN(CCc1ccncc1)c1ccc(OCc2ccccc2)cc1 | i | i | 62.6 | i | i | 57.0 | 18.9 | i
O=C(c1ccc(S(=O)(=O)N2CCCC2)cc1)N1CCC(CN2C(=O)c3cccc4cccc(c34)C2=O)CC1 | i | nt | nt | i | nt | nt | nt | nt
COc1cccc(NC(=O)CN(C)C(=O)Cn2c(=O)oc3ccccc32)c1 | i | nt | nt | nt | nt | nt | nt | nt
Cc1ccc2nc(-c3ccc(NC(=O)COC(=O)c4ccc(=O)[nH]c4)cc3)sc2c1 | i | i | 56 | 50 | i | i | i | i
Cc1cc(C(=O)NNC(=O)CN2C(=O)NC3(CCCCC3)C2=O)c(C)o1 | i | nt | nt | nt | nt | nt | nt | nt
CSc1ccc(NC(=O)N2CCN(c3nc4ccccc4s3)CC2)cc1 | i | i | 46 | i | i | 46 | i | i
CN(C)S(=O)(=O)c1ccc(C(=O)Nc2nc(-c3cccs3)cs2)cc1 | i | i | 52.9 | i | i | 44.3 | i | i
Cc1ccc(S(=O)(=O)N(C)CCCC(=O)Nc2ccncc2)cc1 | i | i | 50.5 | i | i | i | i | i
O=C(Nc1ccc(Cl)cc1)c1ccc(CN2CCc3ccccc3C2)cc1 | i | nt | nt | nt | nt | nt | nt | nt
CC1CN(c2ccc([N+](=O)[O-])c(NCCOc3ccccc3)c2)CCN1 (stereo not given) | i | i | i | i | i | nt | nt | nt
COC(=O)c1ccccc1NC(=O)CCn1c(=O)oc2ccccc21 | i | nt | nt | nt | nt | nt | nt | nt
c1ccc2sc(-c3ccc4c(c3)OCO4)nc2c1 | 73.1 | i | 70.3 | 57.6 | i | i | i | i
CCCc1ccc(-c2ccc(/C=C/C(=O)O)cc2)nc1 | 85 | i | 96 | 56 | i | 94 | 69 | i
CC(Oc1ccc(Br)cc1)C(=O)NNC(=O)CCN1CCN(c2ccccc2)CC1 (stereo not given) | i | nt | nt | nt | nt | nt | nt | nt
SMILES | C8 TRAIL sens | STAT1 inh | STAT3 inh-1 | PPC-1+TRAIL kill | STAT3 act | STAT3 inh-2 | NFkB inh 2 | STAT1 inh STAT3c
Cc1csc(NC(=O)C2COc3ccccc3O2)n1 (stereo not given) | i | i | 57 | i | i | i | i | i
CCN(CC)c1ccc(NC(=O)CN2C(=O)CSc3ncccc32)c(C)c1 | i | i | 69.7 | i | i | 55.6 | i | i
O=C(Nc1ccc(S(=O)(=O)N2CCCC2)cc1)c1ccc(CN2CCc3ccccc3C2)cc1 | i | i | 82 | i | i | 85 | 34 | i
O=C(c1ccc(S(=O)(=O)N2CCC(c3nc4ccccc4s3)CC2)cc1)N1CCOCC1 | i | nt | nt | i | nt | nt | nt | nt
Cn1c(=O)c2cc(NC(=O)Cc3ccccc3F)ccc2n1Cc1ccc(Cl)cc1 | i | nt | nt | nt | nt | nt | nt | nt
COc1ccc(CC(N)c2csc(Nc3ccc(S(C)(=O)=O)cc3)n2)cc1 (stereo not given) | i | nt | nt | nt | nt | nt | nt | nt
COc1ccc2oc(C(=O)Nc3ccc(N4CCOCC4)cc3)c(C)c2c1 | i | nt | nt | nt | nt | nt | nt | nt
O=C(Cc1ccccc1)NNC(=O)Nc1ccc(Cl)c(Cl)c1 | i | i | i | i | i | nt | nt | nt
Cc1cccc(C)c1OCC(=O)OCC(=O)Nc1ccc(Cl)cn1 | i | nt | nt | nt | nt | nt | nt | nt
CN(CCCC(=O)O)c1ccc(N=Nc2ccc([N+](=O)[O-])cc2)cc1 | i | nt | nt | nt | nt | nt | nt | nt
CN(CCC#N)c1ccc(/C=C(\C#N)c2ccccn2)cc1 | 83.9 | i | 49.4 | i | i | i | i | i
Cc1sc(NC(=O)CN2CCOCC2)nc1-c1ccc2c(c1)CCN2S(=O)(=O)c1ccccc1 | i | i | 66 | i | i | 52 | 22 | 20
Cc1ccc(C)c(N2CCN(C(=O)Nc3ccc4c(c3)N(C)C(=O)CS4)CC2)c1 | i | i | 45.3 | i | i | i | 15.1 | 19.6
Cc1cc(C)nc(NS(=O)(=O)c2ccc(NC(=O)CSc3ncn[nH]3)cc2)n1 | i | i | i | i | i | nt | nt | nt
CCOc1ccc(-c2nnc(SCC(=O)Nc3cc(C)on3)o2)cc1 | i | i | 49.3 | i | i | i | 16.0 | i
Nc1nnc(SCC(=O)c2ccco2)s1 | i | i | i | i | i | nt | nt | nt
O=C(O)c1ccc(Nc2ccc(Cl)c(Cl)c2)c([N+](=O)[O-])c1 | i | nt | nt | nt | nt | nt | nt | nt
Cc1cc(C(=O)Nc2ccccc2[N+](=O)[O-])cs1 | i | nt | nt | nt | nt | nt | nt | nt
CC(C)(C)NC(=O)COC(=O)c1snc(C(=O)NC2CCCCC2)c1N | i | i | 76 | i | i | 72 | 22 | i
Cc1ccc(S(=O)(=O)Nc2nc3ccccc3s2)cc1 | i | i | i | i | i | nt | nt | nt
Cc1nn(-c2ccccc2)c(C)c1C(=O)OCC(=O)c1c(N)n(CC(C)C)c(=O)n(C)c1=O | i | i | 44 | i | i | 66 | 14 | i
COCCn1c(SCCCC(=O)c2ccc(Br)cc2)nnc1-c1ccncc1 | i | i | 52.6 | i | i | 45.5 | 13.2 | i
CC(C)Cn1c(N)c(C(=O)COC(=O)c2ccc(O)cc2)c(=O)n(C)c1=O | i | i | i | i | i | nt | nt | nt
Cc1cc(C(=O)COc2cccnc2[N+](=O)[O-])c(C)n1-c1ccccc1 | i | i | 59.9 | i | i | i | i | i
O=C(N/N=C/c1ccc2cccnc2c1)c1ccco1 | 61 | i | 55 | i | i | i | i | i
COC(=O)c1ccc(COC(=O)c2[nH]c(C)c(C(C)=O)c2C)o1 | i | i | 47 | i | i | 52 | i | i
Cc1ccc(C(=O)Oc2cc(C)[nH]c(=O)c2[N+](=O)[O-])cc1 | i | i | i | i | i | nt | nt | nt
Nc1cc(-c2ccccc2)nn1Cc1ccc(Cl)cc1 | i | i | 49.3 | i | i | 45.3 | i | i
CC(C)C(=O)Nc1ccc(-c2nc3cccnc3o2)cc1 | i | i | 48 | i | i | i | i | i
CCN(CC(=O)NCc1cccs1)C(=O)/C=C/c1ccc(Cl)c(Cl)c1 | i | nt | nt | nt | nt | nt | nt | nt
